Source: ChEMBL document CHEMBL1133492, “Design, synthesis, and biological evaluation of fluoronitrophenyl substituted folate analogues as potential inhibitors of GAR transformylase and AICAR transformylase” (Bioorg Med Chem Lett, 2000)
Calls of active or inactive are those of the source. No cut-off for these calls is given here.

How the values were obtained:
CCRF-CEM [1] = experiment: Cytotoxicity in the presence of thymidine and hypoxanthine against CCRF-CEM cell line; type: functional, cell-based; conditions: Homo sapiens
How it was run: (§1)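 CCRF-CEM cells were grown in purine- and pyrimidine-free medium, with thymidine and/or hypoxanthine added or omitted as each line specifies. The cytotoxic potency was reported as an IC50 (µM).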

[2] = target: T1, Trifunctional purine biosynthetic protein adenosine-3 (Homo sapiens) (UniProt P22102); experiment: In vitro inhibitory activity against Glycinamide ribonucleotide transformylase (GAR Tfase) after 6 hr at 250 uM; type: functional
T1 sequence (whole entry): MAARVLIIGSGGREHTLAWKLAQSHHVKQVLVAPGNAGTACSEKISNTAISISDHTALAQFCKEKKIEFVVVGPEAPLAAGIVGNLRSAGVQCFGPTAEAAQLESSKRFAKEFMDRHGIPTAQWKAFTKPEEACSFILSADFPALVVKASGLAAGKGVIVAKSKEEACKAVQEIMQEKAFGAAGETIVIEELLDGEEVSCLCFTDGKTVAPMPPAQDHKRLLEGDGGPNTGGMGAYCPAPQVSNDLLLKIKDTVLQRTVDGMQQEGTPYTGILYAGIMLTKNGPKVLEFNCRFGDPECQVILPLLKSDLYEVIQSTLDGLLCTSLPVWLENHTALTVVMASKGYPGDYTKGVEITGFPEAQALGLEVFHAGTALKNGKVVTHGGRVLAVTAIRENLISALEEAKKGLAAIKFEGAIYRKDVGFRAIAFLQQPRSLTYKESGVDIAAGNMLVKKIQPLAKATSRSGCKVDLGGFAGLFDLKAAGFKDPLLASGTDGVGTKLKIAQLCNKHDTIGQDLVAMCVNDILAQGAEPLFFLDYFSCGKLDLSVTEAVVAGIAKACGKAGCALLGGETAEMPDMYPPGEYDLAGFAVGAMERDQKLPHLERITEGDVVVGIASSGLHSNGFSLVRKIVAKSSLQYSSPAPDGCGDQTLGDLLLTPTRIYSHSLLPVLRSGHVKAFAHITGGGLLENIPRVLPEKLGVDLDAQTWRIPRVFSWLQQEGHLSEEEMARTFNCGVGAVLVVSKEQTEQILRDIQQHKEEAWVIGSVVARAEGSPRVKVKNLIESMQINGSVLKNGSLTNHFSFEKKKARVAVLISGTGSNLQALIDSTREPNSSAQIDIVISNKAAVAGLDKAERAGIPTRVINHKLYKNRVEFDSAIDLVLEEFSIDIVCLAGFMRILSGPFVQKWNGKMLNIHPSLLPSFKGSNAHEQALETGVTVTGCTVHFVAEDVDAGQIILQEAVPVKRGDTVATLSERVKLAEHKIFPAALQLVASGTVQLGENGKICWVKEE

[3] = target: T1, Trifunctional purine biosynthetic protein adenosine-3 (Homo sapiens); experiment: In vitro inhibitory activity against Glycinamide ribonucleotide transformylase (GAR Tfase) after 30 min at 250 uM; Not active
CCRF-CEM [4] = experiment: Cytotoxicity in the absence of thymidine and hypoxanthine against CCRF-CEM cell line; type: functional, cell-based; conditions: Homo sapiens; how it was run: as §1
[5] = target: T1, Trifunctional purine biosynthetic protein adenosine-3 (Homo sapiens); experiment: In vitro inhibitory activity against Glycinamide ribonucleotide transformylase (GAR Tfase) after 3 min at 250 uM; Not active
CCRF-CEM [6] = experiment: Cytotoxicity in the absence of thymidine and presence of hypoxanthine against CCRF-CEM cell line; type: functional, cell-based; conditions: Homo sapiens; how it was run: as §1
CCRF-CEM [7] = experiment: Cytotoxicity in the absence of hypoxanthine and presence of thymidine against CCRF-CEM cell line; type: functional, cell-based; conditions: Homo sapiens; how it was run: as §1
[8] = target: Bifunctional purine biosynthesis protein ATIC (Homo sapiens, UniProt P31939); experiment: In vitro inhibitory activity against Aminoimidazole carboxamide ribonucleotide transformylase after 12 hr at 250 uM; Not active
Chain of Bifunctional purine biosynthesis protein ATIC (P31939 whole entry, looked up): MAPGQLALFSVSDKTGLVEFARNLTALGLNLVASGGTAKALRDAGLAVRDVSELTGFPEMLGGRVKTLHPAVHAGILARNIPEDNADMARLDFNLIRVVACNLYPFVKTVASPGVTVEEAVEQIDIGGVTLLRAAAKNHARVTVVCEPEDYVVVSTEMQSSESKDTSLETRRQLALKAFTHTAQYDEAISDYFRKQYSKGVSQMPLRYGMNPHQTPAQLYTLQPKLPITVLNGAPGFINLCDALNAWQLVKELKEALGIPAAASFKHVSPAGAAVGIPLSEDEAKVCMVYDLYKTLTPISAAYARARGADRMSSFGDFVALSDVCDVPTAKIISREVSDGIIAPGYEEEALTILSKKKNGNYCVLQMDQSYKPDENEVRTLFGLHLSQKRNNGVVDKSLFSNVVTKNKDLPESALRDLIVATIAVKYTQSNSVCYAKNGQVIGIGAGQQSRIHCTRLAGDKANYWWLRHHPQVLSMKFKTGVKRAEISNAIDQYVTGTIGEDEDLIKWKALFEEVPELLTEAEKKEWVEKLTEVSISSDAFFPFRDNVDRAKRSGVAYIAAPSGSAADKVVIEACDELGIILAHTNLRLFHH

inhibition [2]: 59% | inhibition [3]: inactive | inhibition [5]: inactive | inhibition [8]: inactive
Structure (SMILES): Nc1nc(N)c(CCCNc2ccc([N+](=O)[O-])c(F)c2F)c(O)n1
IC50 (CCRF-CEM [1]): 73 µM | IC50 (CCRF-CEM [4]): 76 µM | IC50 (CCRF-CEM [6]): 76 µM | IC50 (CCRF-CEM [7]): 68 µM
